From ChEMBL document CHEMBL1687785, “ampG gene of Pseudomonas aeruginosa and its role in β-lactamase expression” (2010)
In brackets after ≈: the same amount, converted by molar mass.

Legend:
Assay type in all cases: functional
Pseudomonas aeruginosa [1] = assay: Antimicrobial activity against ampG deficient Pseudomonas aeruginosa PAO1 harboring pZY0901 conferring resistance to gentamycin after 16 to 20 hrs by broth microdilution method
Procedure, shortened: (§1)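 CLSI broth microdilution in Mueller-Hinton broth, serial 2-fold antibiotic dilutions. Inoculum about 10^4 cells per well, taken from starter cultures grown to OD600 0.5. MIC was the lowest antibiotic concentration preventing growth after 16 to 20 h at 37°C. Each MIC was determined in triplicate.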

Pseudomonas aeruginosa [2] = assay: Antimicrobial activity against ampD, ampDh2, ampDh3 and ampG deficient Pseudomonas aeruginosa PAO1 after 16 to 20 hrs by broth microdilution method in presence of 120 uM carbonyl cyanide m-chlorophenyl-hydrazone
Procedure, shortened: (§2)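 CLSI broth microdilution in Mueller-Hinton broth with serial antibiotic dilutions. CCCP was added from a 10 mM DMSO stock to 120 μM final, then the bacterial culture was added as inoculum (about 10^4 cells from OD600 0.5 starter cultures). MIC was the lowest concentration preventing growth after 16 to 20 h at 37°C, run in triplicate.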

Pseudomonas aeruginosa [3] = assay: Antimicrobial activity against Pseudomonas aeruginosa PAO1 after 16 to 20 hrs by broth microdilution method in presence of 120 uM carbonyl cyanide m-chlorophenyl-hydrazone
Procedure, shortened: (§3)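 CLSI broth microdilution in Mueller-Hinton broth with CCCP added from a 10 mM DMSO stock to 120 μM final, alongside 2-fold serial antibiotic dilutions. Inoculum from starter cultures grown to OD600 0.5. MIC is the lowest concentration preventing growth after 16-20 h at 37°C. Triplicate.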

Pseudomonas aeruginosa [4] = assay: Antimicrobial activity against Pseudomonas aeruginosa isolate 1 obtained from cystic fibrosis patients after 16 to 20 hrs by broth microdilution method
Procedure, shortened: (§4)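 CLSI broth microdilution: 2-fold serial antibiotic dilutions in Mueller-Hinton broth, inoculated with about 10^4 cells per 100 μl from starter cultures grown to OD600 0.5. MIC is the lowest concentration preventing growth after 16-20 h at 37°C. Triplicate.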

Pseudomonas aeruginosa [5] = assay: Antimicrobial activity against ampG deficient Pseudomonas aeruginosa PAK harboring pZY0901 conferring resistance to gentamycin after 16 to 20 hrs by broth microdilution method in presence of 120 uM carbonyl cyanide m-chlorophenyl-hydrazone; procedure, shortened: as §2
Pseudomonas aeruginosa [6] = assay: Antimicrobial activity against ampG deficient Pseudomonas aeruginosa PAO1 harboring pUCP24 conferring resistance to gentamycin after 16 to 20 hrs by broth microdilution method; procedure, shortened: as §1
Pseudomonas aeruginosa [7] = assay: Antimicrobial activity against ampD, […], ampDh2 deficient Pseudomonas aeruginosa PAO1 after 16 to 20 hrs by broth microdilution method; procedure, shortened: as §1
Pseudomonas aeruginosa [8] = assay: Antimicrobial activity against Pseudomonas aeruginosa isolate 11 obtained from cystic fibrosis patients after 16 to 20 hrs by broth microdilution method; procedure, shortened: as §4
Pseudomonas aeruginosa [9] = assay: Antimicrobial activity against Pseudomonas aeruginosa isolate 8 obtained from cystic fibrosis patients after 16 to 20 hrs by broth microdilution method in presence of 120 uM carbonyl cyanide m-chlorophenyl-hydrazone; procedure, shortened: as §2
Pseudomonas aeruginosa [10] = assay: Antimicrobial activity against ampG, ampGh1 deficient Pseudomonas aeruginosa PAO1 after 16 to 20 hrs by broth microdilution method; procedure, shortened: as §1
Pseudomonas aeruginosa [11] = assay: Antimicrobial activity against ampG, ampGh1 deficient Pseudomonas aeruginosa PAK after 16 to 20 hrs by broth microdilution method; procedure, shortened: as §1
Pseudomonas aeruginosa [12] = assay: Antimicrobial activity against ampG, ampGh1 deficient Pseudomonas aeruginosa PAK after 16 to 20 hrs by broth microdilution method in presence of 120 uM carbonyl cyanide m-chlorophenyl-hydrazone; procedure, shortened: as §2
Pseudomonas aeruginosa [13] = assay: Antimicrobial activity against ampGh1 deficient Pseudomonas aeruginosa PAO1 after 16 to 20 hrs by broth microdilution method in presence of 120 uM carbonyl cyanide m-chlorophenyl-hydrazone
Procedure, shortened: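 Serial 2-fold dilutions of β-lactam in Mueller-Hinton broth with CCCP added from a 10 mM DMSO stock to 120 μM final; inoculum about 10^4 cells from cultures grown to OD600 0.5; MIC taken as lowest concentration preventing growth after 16 to 20 h at 37°C; triplicate.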

Pseudomonas aeruginosa [14] = assay: Antimicrobial activity against Pseudomonas aeruginosa isolate 10 obtained from cystic fibrosis patients after 16 to 20 hrs by broth microdilution method in presence of 120 uM carbonyl cyanide m-chlorophenyl-hydrazone; procedure, shortened: as §3
Pseudomonas aeruginosa [15] = assay: Antimicrobial activity against ampG deficient Pseudomonas aeruginosa PAO1 after 16 to 20 hrs by broth microdilution method; procedure, shortened: as §1
Pseudomonas aeruginosa [16] = assay: Antimicrobial activity against Pseudomonas aeruginosa isolate 3 obtained from cystic fibrosis patients after 16 to 20 hrs by broth microdilution method in presence of 120 uM carbonyl cyanide m-chlorophenyl-hydrazone; procedure, shortened: as §2
Pseudomonas aeruginosa [17] = assay: Antimicrobial activity against Pseudomonas aeruginosa isolate 2 obtained from cystic fibrosis patients after 16 to 20 hrs by broth microdilution method; procedure, shortened: as §1
Pseudomonas aeruginosa [18] = assay: Antimicrobial activity against Pseudomonas aeruginosa isolate 14 obtained from cystic fibrosis patients after 16 to 20 hrs by broth microdilution method in presence of 120 uM carbonyl cyanide m-chlorophenyl-hydrazone; procedure, shortened: as §3
Pseudomonas aeruginosa [19] = assay: Antimicrobial activity against ampD, ampDh2, ampDh3 and ampG deficient Pseudomonas aeruginosa PAO1 after 16 to 20 hrs by broth microdilution method; procedure, shortened: as §1
Pseudomonas aeruginosa [20] = assay: Antimicrobial activity against Pseudomonas aeruginosa isolate 4 obtained from cystic fibrosis patients after 16 to 20 hrs by broth microdilution method; procedure, shortened: as §1
Pseudomonas aeruginosa [21] = assay: Antimicrobial activity against Pseudomonas aeruginosa isolate 16 obtained from cystic fibrosis patients after 16 to 20 hrs by broth microdilution method; procedure, shortened: as §4
Pseudomonas aeruginosa [22] = assay: Antimicrobial activity against Pseudomonas aeruginosa isolate 15 obtained from cystic fibrosis patients after 16 to 20 hrs by broth microdilution method; procedure, shortened: as §4
Pseudomonas aeruginosa [23] = assay: Antimicrobial activity against ampG deficient Pseudomonas aeruginosa PAO1 harboring pZY0908 conferring resistance to gentamycin after 16 to 20 hrs by broth microdilution method; procedure, shortened: as §1
Pseudomonas aeruginosa [24] = assay: Antimicrobial activity against ampG deficient Pseudomonas aeruginosa PAK harboring pUCP24 conferring resistance to gentamycin after 16 to 20 hrs by broth microdilution method; procedure, shortened: as §1
Pseudomonas aeruginosa [25] = assay: Antimicrobial activity against Pseudomonas aeruginosa isolate 18 obtained from cystic fibrosis patients after 16 to 20 hrs by broth microdilution method in presence of 120 uM carbonyl cyanide m-chlorophenyl-hydrazone; procedure, shortened: as §2
Pseudomonas aeruginosa [26] = assay: Antimicrobial activity against Pseudomonas aeruginosa PAK after 16 to 20 hrs by broth microdilution method; procedure, shortened: as §4
Pseudomonas aeruginosa [27] = assay: Antimicrobial activity against ampG deficient Pseudomonas aeruginosa PAK after 16 to 20 hrs by broth microdilution method in presence of 120 uM carbonyl cyanide m-chlorophenyl-hydrazone; procedure, shortened: as §2
Pseudomonas aeruginosa [28] = assay: Antimicrobial activity against Pseudomonas aeruginosa isolate 11 obtained from cystic fibrosis patients after 16 to 20 hrs by broth microdilution method in presence of 120 uM carbonyl cyanide m-chlorophenyl-hydrazone; procedure, shortened: as §3
Pseudomonas aeruginosa [29] = assay: Antimicrobial activity against ampD, ampDh2, ampDh3 deficient Pseudomonas aeruginosa PAO1 after 16 to 20 hrs by broth microdilution method in presence of 120 uM carbonyl cyanide m-chlorophenyl-hydrazone; procedure, shortened: as §2
Pseudomonas aeruginosa [30] = assay: Antimicrobial activity against Pseudomonas aeruginosa isolate 5 obtained from cystic fibrosis patients after 16 to 20 hrs by broth microdilution method; procedure, shortened: as §1
Pseudomonas aeruginosa [31] = assay: Antimicrobial activity against ampD, ampDh2, ampDh3 and ampGh1 deficient Pseudomonas aeruginosa PAO1 after 16 to 20 hrs by broth microdilution method; procedure, shortened: as §1

Q: For `CC1(C)S[C@@H]2[C@H](NC(=O)[C@H](N)c3ccccc3)C(=O)N2[C@H]1C(=O)O` [AMPICILLIN], which MIC (Pseudomonas aeruginosa [1]) is on record?
A: 1020 µg/mL (≈ 2930 µM)

Q: What about the MIC (Pseudomonas aeruginosa [2]) of the same compound?
A: 16 µg/mL

Q: What about the MIC (Pseudomonas aeruginosa [3]) of the same compound?
A: 128 µg/mL

Q: What about the MIC (Pseudomonas aeruginosa [4]) of the same compound?
A: 512 µg/mL (≈ 1470 µM)

Q: And the MIC (Pseudomonas aeruginosa [5])?
A: 32 µg/mL

Q: And the MIC (Pseudomonas aeruginosa [6])?
A: 32 µg/mL (≈ 91.6 µM)

Q: And the MIC (Pseudomonas aeruginosa [7])?
A: 1020 µg/mL (≈ 2930 µM)

Q: And the MIC (Pseudomonas aeruginosa [8])?
A: 512 µg/mL (≈ 1470 µM)

Q: And the MIC (Pseudomonas aeruginosa [9])?
A: 8 µg/mL

Q: What about the MIC (Pseudomonas aeruginosa [10]) of the same compound?
A: 32 µg/mL (≈ 91.6 µM)

Q: What about the MIC (Pseudomonas aeruginosa [11]) of the same compound?
A: 32 µg/mL (≈ 91.6 µM)

Q: What about the MIC (Pseudomonas aeruginosa [12]) of the same compound?
A: 32 µg/mL

Q: What about the MIC (Pseudomonas aeruginosa [13]) of the same compound?
A: 256 µg/mL

Q: And the MIC (Pseudomonas aeruginosa [14])?
A: 8 µg/mL

Q: What about the MIC (Pseudomonas aeruginosa [15]) of the same compound?
A: 32 µg/mL (≈ 91.6 µM)

Q: And the MIC (Pseudomonas aeruginosa [16])?
A: 64 µg/mL

Q: And the MIC (Pseudomonas aeruginosa [17])?
A: 256 µg/mL (≈ 733 µM)

Q: And the MIC (Pseudomonas aeruginosa [18])?
A: 8 µg/mL

Q: And the MIC (Pseudomonas aeruginosa [19])?
A: 16 µg/mL (≈ 45.8 µM)

Q: What about the MIC (Pseudomonas aeruginosa [20]) of the same compound?
A: 512 µg/mL (≈ 1470 µM)

Q: What about the MIC (Pseudomonas aeruginosa [21]) of the same compound?
A: 16 µg/mL (≈ 45.8 µM)

Q: And the MIC (Pseudomonas aeruginosa [22])?
A: > 1020 µg/mL

Q: And the MIC (Pseudomonas aeruginosa [23])?
A: 32 µg/mL (≈ 91.6 µM)

Q: What about the MIC (Pseudomonas aeruginosa [24]) of the same compound?
A: 32 µg/mL (≈ 91.6 µM)

Q: What about the MIC (Pseudomonas aeruginosa [25]) of the same compound?
A: 256 µg/mL

Q: What about the MIC (Pseudomonas aeruginosa [26]) of the same compound?
A: 512 µg/mL (≈ 1470 µM)

Q: And the MIC (Pseudomonas aeruginosa [27])?
A: 32 µg/mL

Q: What about the MIC (Pseudomonas aeruginosa [28]) of the same compound?
A: 8 µg/mL

Q: And the MIC (Pseudomonas aeruginosa [29])?
A: 64 µg/mL

Q: And the MIC (Pseudomonas aeruginosa [30])?
A: 512 µg/mL (≈ 1470 µM)

Q: What about the MIC (Pseudomonas aeruginosa [31]) of the same compound?
A: 1020 µg/mL (≈ 2930 µM)
